Measured values: ChEMBL document CHEMBL5696442, “Discovery of type II inhibitors of TGFβ-activated kinase 1 (TAK1) and mitogen-activated protein kinase kinase kinase kinase 2 (MAP4K2)” (J Med Chem, 2015)
The source made the active and inactive calls. The calls are words filed in the database; no cut-off is given here.

Experiments:
[1] = target: Tyrosine-protein kinase BTK (Homo sapiens) (UniProt Q06187); experiment: Inhibition of BTK (unknown origin) at 10 uM by Ambit Kinomescan binding assay
[2] = target: Receptor tyrosine-protein kinase erbB-2 (Homo sapiens) (UniProt P04626); experiment: Inhibition of ERBB2 (unknown origin) at 10 uM by Ambit Kinomescan binding assay
[3] = target: LIM domain kinase 1 (Homo sapiens) (UniProt P53667); experiment: Inhibition of LIMK1 (unknown origin) at 10 uM by Ambit Kinomescan binding assay
Chain of LIM domain kinase 1 (Homo sapiens) (P53667 whole entry, looked up, the tested form may be a part): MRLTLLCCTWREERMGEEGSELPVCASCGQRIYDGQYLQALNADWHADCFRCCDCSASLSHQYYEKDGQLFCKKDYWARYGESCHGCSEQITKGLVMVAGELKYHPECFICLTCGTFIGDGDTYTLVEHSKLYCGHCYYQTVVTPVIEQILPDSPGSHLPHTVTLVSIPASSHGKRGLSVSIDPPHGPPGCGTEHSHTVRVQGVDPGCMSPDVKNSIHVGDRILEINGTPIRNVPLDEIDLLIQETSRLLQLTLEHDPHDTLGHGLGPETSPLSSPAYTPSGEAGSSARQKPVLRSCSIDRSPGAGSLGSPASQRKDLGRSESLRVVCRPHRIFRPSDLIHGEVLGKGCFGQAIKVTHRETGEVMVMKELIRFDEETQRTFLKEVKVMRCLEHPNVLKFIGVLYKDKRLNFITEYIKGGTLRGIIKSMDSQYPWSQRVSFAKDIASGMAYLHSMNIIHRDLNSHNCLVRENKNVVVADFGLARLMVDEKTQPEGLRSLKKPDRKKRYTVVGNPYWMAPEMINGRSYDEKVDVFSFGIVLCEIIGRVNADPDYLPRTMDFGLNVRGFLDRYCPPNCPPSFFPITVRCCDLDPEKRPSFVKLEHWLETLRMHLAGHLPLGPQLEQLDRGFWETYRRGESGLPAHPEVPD

[4] = target: Dual specificity mitogen-activated protein kinase kinase 2 (Homo sapiens) (UniProt P36507); experiment: Inhibition of MAP2K2 Lys2 labeling site in human A-375 cells at 5 uM by KiNativ Profiling analysis relative to control; format: cell-based
Chain of Dual specificity mitogen-activated protein kinase kinase 2 (Homo sapiens) (P36507 whole entry): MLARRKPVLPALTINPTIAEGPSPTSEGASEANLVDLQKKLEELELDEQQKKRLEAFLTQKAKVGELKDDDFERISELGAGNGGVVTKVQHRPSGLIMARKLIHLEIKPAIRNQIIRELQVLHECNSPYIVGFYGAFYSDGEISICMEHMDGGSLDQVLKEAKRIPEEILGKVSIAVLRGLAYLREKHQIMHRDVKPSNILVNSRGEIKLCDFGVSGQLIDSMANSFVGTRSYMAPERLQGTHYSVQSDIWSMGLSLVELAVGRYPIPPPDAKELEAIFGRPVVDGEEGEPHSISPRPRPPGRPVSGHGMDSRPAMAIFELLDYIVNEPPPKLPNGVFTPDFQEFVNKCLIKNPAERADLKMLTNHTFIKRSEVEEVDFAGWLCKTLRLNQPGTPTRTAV

[5] = Inhibition of […] ATP labeling site in human Huh-7 cells at 10 uM by KiNativ Profiling analysis relative to control; conditions: condition cancer
[6] = Inhibition of Wnk1/2/3 K2 labeling site in human Huh-7 cells at 10 uM by KiNativ Profiling analysis relative to control; conditions: condition cancer
[7] = target: T1, Serine/threonine-protein kinase STK11 (Homo sapiens) (UniProt Q15831); experiment: Inhibition of LKB1 K2 labeling site in human Huh-7 cells at 1 uM by KiNativ Profiling analysis relative to control; format: cell-based
T1 sequence (whole entry): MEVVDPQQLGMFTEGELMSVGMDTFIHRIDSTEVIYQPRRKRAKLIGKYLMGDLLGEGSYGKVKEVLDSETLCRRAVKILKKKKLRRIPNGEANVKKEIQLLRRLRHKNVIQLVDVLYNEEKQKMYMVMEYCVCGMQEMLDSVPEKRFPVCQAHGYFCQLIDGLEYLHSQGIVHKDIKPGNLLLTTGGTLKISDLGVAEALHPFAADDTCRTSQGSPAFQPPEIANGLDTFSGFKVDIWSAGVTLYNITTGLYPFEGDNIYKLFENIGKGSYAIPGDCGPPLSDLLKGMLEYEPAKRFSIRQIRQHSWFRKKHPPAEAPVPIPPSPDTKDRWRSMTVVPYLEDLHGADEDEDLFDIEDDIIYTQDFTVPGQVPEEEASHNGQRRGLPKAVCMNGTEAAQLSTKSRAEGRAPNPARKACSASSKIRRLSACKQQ

[8] = target: T2, Dual specificity mitogen-activated protein kinase kinase 4 (Homo sapiens) (UniProt P45985); experiment: Inhibition of MAP2K4 K2 labeling site harbouring IIHRDIKPSNILLDR in human Huh-7 cells at 1 uM by KiNativ Profiling analysis relative to control; format: cell-based
T2 sequence (whole entry): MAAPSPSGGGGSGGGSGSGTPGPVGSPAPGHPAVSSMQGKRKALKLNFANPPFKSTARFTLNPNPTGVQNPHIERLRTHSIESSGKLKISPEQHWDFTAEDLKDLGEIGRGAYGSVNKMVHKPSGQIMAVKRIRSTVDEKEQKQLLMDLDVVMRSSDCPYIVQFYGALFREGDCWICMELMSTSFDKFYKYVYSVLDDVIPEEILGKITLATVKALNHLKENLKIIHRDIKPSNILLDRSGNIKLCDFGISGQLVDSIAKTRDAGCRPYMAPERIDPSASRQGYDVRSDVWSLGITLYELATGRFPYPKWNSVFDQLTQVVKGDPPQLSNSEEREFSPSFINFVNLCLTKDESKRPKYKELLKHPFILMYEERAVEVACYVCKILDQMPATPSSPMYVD

[9] = target: Mitogen-activated protein kinase kinase kinase 11 (Homo sapiens) (UniProt Q16584); experiment: Inhibition of MLK3 (unknown origin) at 1 uM by Ambit Kinomescan binding assay relative to control
Chain of Mitogen-activated protein kinase kinase kinase 11 (Homo sapiens) (Q16584 whole entry, looked up): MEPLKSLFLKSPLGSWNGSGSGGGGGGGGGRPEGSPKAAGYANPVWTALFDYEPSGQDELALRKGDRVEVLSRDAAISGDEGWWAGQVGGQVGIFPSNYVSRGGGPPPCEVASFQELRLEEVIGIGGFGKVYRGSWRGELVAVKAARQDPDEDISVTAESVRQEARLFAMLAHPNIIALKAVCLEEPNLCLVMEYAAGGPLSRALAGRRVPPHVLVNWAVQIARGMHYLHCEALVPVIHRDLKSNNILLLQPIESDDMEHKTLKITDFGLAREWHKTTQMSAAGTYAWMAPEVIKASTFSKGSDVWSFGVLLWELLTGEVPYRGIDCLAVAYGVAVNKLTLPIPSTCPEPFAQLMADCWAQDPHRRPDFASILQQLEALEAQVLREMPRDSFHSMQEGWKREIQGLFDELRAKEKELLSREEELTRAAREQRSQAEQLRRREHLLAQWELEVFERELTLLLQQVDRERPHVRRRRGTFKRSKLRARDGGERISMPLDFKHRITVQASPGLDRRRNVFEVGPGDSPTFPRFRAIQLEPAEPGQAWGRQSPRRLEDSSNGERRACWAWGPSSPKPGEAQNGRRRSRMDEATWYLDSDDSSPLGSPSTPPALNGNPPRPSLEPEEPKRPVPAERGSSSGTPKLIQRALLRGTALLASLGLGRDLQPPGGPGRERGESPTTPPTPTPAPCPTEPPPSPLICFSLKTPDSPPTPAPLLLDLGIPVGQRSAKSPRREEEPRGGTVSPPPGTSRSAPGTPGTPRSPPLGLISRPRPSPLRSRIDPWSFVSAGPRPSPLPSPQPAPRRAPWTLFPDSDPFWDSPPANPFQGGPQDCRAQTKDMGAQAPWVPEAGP

[10] = target: Calcium/calmodulin-dependent protein kinase type II subunit gamma (Homo sapiens) (UniProt Q13555); experiment: Inhibition of CaMK2g Lys1 labeling site harbouring KTSTQEYAAKIINTKK in human A-375 cells at 5 uM by KiNativ Profiling analysis relative to control; format: cell-based
Chain of Calcium/calmodulin-dependent protein kinase type II subunit gamma (Homo sapiens) (Q13555 whole entry): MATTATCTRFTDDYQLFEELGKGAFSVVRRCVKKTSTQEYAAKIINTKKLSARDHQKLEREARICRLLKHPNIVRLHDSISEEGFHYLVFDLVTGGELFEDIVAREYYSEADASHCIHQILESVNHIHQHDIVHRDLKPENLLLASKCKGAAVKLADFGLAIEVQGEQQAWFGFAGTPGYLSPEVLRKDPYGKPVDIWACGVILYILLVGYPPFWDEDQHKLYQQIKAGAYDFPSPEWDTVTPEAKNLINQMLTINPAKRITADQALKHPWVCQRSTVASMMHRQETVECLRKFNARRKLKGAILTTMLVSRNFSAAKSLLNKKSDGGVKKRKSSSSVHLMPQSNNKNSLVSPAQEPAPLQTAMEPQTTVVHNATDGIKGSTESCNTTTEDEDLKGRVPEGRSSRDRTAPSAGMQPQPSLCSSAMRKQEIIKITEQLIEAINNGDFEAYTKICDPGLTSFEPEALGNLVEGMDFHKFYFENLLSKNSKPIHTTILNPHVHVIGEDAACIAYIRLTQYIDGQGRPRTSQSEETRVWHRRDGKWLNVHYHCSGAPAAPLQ

[11] = target: Serine/threonine-protein kinase 16 (Homo sapiens) (UniProt O75716); experiment: Inhibition of MPSK1 Lys2 labeling site in human A-375 cells at 5 uM by KiNativ Profiling analysis relative to control; format: cell-based
Chain of Serine/threonine-protein kinase 16 (Homo sapiens) (O75716 whole entry, the tested form may be a part): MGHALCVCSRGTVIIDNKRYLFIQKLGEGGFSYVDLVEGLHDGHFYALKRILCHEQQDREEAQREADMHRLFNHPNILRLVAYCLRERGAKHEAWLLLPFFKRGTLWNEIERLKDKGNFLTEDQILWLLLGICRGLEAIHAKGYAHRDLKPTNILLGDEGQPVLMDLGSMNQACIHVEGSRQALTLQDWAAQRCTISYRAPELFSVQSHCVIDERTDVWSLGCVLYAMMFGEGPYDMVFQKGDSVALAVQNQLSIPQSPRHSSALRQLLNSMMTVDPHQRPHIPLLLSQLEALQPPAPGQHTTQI

[12] = target: Ribosomal protein S6 kinase alpha-3 (Homo sapiens) (UniProt P51812); experiment: Inhibition of RSK2 domain1 Lys2 labeling site harbouring DLKPENILLDEEGHIK in human A-375 cells at 5 uM by KiNativ Profiling analysis relative to control; format: cell-based
Chain of Ribosomal protein S6 kinase alpha-3 (Homo sapiens) (P51812 whole entry, the tested form may be a part): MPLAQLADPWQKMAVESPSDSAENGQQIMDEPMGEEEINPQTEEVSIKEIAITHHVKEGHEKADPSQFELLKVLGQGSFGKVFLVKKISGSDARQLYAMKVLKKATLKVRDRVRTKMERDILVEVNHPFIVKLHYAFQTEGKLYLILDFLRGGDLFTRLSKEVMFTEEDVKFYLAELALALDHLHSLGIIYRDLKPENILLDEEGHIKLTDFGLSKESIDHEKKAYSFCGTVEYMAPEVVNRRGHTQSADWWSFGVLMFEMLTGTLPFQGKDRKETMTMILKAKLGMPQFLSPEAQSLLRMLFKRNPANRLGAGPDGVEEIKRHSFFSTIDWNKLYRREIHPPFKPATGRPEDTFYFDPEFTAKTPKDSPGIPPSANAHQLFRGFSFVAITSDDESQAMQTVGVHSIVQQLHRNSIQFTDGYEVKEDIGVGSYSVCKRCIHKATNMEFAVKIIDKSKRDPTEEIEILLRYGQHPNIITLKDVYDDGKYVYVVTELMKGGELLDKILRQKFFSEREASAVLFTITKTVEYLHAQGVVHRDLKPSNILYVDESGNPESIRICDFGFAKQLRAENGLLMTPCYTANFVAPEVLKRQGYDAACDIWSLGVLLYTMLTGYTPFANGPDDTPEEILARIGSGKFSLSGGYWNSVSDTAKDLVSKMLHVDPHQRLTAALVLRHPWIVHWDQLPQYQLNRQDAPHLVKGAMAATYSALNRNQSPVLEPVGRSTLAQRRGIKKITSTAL
How it was run: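 Live A375 melanoma cells treated with compound at 5 or 0.5 μM, then lysed. Lysate kinases were labeled with a lysine-reactive ATP or ADP-biotin probe. Inhibition was read as protection of labeling sites from the probe.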

[13] = target: Cyclin-dependent kinase 4 (Homo sapiens) (UniProt P11802); experiment: Inhibition of CDK4 Lys2 labeling site in human A-375 cells at 0.05 uM by KiNativ Profiling analysis relative to control; format: cell-based
Chain of Cyclin-dependent kinase 4 (Homo sapiens) (P11802 whole entry): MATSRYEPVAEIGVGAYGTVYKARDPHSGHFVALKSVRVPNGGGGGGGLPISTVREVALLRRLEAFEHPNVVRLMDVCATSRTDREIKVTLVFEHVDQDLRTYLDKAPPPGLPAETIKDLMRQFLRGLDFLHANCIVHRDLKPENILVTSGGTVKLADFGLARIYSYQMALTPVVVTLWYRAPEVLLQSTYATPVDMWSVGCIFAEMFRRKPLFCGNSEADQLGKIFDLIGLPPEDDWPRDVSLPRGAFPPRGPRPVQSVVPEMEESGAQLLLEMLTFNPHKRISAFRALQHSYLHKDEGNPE

[14] = target: T3, Mitogen-activated protein kinase kinase kinase kinase 2 (Homo sapiens) (UniProt Q12851); experiment: Inhibition of MAP4K2 (GCK) Lys1 labeling site in human Huh-7 cells at 1 uM by KiNativ Profiling analysis relative to control; format: cell-based
T3 sequence (whole entry): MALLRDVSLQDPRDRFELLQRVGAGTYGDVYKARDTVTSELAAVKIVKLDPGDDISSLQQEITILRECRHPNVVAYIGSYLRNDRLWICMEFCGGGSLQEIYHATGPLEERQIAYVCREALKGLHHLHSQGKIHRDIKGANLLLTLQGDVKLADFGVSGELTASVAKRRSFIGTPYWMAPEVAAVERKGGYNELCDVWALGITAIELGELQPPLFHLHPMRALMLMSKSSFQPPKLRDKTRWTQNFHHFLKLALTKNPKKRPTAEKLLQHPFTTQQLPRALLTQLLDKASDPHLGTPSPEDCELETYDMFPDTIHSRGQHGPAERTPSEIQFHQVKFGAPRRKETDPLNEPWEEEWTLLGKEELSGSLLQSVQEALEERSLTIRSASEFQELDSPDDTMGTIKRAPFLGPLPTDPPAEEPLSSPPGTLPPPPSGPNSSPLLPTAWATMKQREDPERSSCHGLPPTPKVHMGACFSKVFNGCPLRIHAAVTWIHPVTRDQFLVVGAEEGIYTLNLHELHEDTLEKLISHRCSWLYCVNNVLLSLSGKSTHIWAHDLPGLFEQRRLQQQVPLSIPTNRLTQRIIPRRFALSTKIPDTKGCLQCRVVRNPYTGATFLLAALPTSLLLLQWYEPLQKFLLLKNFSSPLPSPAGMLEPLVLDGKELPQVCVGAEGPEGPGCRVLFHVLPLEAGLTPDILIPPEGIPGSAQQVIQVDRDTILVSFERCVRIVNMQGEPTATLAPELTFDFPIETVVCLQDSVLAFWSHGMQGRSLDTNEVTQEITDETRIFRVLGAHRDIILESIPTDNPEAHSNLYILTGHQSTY

[15] = target: Serine/threonine-protein kinase Nek6 (Homo sapiens) (UniProt Q9HC98); experiment: Inhibition of NEK6 Lys2 labeling site harbouring DIKPANVFITATGVVK in human Huh-7 cells at 1 uM by KiNativ Profiling analysis relative to control; format: cell-based
Chain of Serine/threonine-protein kinase Nek6 (Homo sapiens) (Q9HC98 whole entry): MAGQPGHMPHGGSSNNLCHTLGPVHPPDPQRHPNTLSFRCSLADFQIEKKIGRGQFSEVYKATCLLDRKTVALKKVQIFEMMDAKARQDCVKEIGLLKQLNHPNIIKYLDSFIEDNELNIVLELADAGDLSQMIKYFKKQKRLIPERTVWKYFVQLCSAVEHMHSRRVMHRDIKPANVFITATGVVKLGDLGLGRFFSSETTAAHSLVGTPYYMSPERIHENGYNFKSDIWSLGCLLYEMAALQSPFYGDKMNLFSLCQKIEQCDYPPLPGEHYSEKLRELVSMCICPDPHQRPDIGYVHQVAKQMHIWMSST

Chain of Tyrosine-protein kinase BTK (Homo sapiens) (Q06187 whole entry): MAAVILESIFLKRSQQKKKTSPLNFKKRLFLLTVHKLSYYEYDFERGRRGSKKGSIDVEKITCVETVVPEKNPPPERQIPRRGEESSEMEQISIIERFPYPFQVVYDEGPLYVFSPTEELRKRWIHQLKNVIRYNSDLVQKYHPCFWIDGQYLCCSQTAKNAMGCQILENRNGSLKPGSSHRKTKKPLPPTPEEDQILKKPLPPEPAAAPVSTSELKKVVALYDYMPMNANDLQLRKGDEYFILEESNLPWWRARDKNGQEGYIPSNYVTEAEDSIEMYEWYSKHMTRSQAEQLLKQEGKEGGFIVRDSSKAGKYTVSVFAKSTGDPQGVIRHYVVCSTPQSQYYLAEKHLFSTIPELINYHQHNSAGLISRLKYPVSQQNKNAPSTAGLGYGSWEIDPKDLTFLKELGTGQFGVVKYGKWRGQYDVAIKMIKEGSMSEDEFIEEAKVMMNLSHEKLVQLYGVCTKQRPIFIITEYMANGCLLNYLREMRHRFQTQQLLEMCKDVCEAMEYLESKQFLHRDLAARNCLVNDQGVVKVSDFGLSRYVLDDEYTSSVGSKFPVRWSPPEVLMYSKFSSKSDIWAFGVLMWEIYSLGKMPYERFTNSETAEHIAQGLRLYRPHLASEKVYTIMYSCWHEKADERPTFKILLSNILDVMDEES

## CCN1CCN(Cc2ccc(NC(=O)c3ccc(C)c(Oc4ccnc5[nH]ccc45)c3)cc2C(F)(F)F)CC1
[1]
  inhibition: inactive
[2]
  inhibition: inactive
[3]
  inhibition: inactive
[4]
  inhibition: -10%
[5]
  inhibition at 10 µM: -5.1%
[6]
  inhibition at 10 µM: 7.8%
[7]
  inhibition: 5.5%
[8]
  inhibition: -0.9%

## CCN1CCN(Cc2ccc(NC(=O)c3ccc(C)c(/C=C/c4cnc5[nH]ccc5c4OC)c3)cc2C(F)(F)F)CC1
[9]
  inhibition: 23%
[10]
  inhibition: 11.4%
[11]
  inhibition: 41%
[12]
  inhibition: 16.5%
[13]
  inhibition: -10%

## CNc1cc(Oc2cc(C(=O)Nc3cc(N4CCN(C)CC4)cc(C(F)(F)F)c3)ccc2C)ncn1
[14]
  inhibition: 88.3%
[15]
  inhibition: -2.7%
